# Assay results taken from ChEMBL document CHEMBL1132588, “Synthesis, CoMFA analysis, and receptor docking of 3,5-diacyl-2, 4-dialkylpyridine derivatives as selective A3 adenosine receptor antagonists” (J Med Chem, 1999).
# Legend:
# [1] = molecular target: T1, Adenosine receptor A3 (Homo sapiens) (UniProt P0DMS8); test: (§1) Displacement of specific [125 I]AB-MECA binding at human Adenosine A3 receptor expressed in HEK cells; type: cell-based; conditions: HEK293; concentration not given here
# T1 sequence (whole entry): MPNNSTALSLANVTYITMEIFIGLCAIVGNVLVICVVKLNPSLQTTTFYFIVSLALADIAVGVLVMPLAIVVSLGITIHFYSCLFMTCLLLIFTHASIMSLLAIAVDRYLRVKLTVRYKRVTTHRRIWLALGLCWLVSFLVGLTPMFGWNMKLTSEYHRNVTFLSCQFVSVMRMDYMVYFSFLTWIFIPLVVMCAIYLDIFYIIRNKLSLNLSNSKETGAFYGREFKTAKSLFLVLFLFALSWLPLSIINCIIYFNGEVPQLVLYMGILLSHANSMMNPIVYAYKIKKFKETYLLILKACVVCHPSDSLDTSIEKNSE
# Method in brief: (§2)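 Membranes from HEK-293 cells stably expressing human A3 receptor (clone HS-21a), or from CHO cells stably expressing rat A3 receptor (rat: n = 3-5), in 50 mM Tris, 10 mM Mg2+, 1 mM EDTA, pH 8.0. Membranes at 0.3 mg protein/mL with [125I]AB-MECA at 0.3 nM final. Nonspecific binding defined with R-PIA. Competitors were dissolved in DMSO (≤2% final) and tested at ≥5 concentrations spanning 3 log units. Bound ligand was separated by GF/B filtration with three buffer rinses; Ki was derived.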
# Rattus norvegicus [2] = species on record: Rattus norvegicus; test: Ratio of the binding affinities against rat A3 receptor / human A3 receptor, Ki(rA1) / Ki (hA3).
# Method in brief: (§3)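 Ratio of Ki values from binding assays. For A3, [125I]AB-MECA (final 0.3 nM) bound membranes of HEK-293 cells expressing human A3 (clone HS-21a) or CHO cells expressing rat A3, in Tris/Mg2+/EDTA buffer at pH 8.0. For rat A1, [3H]R-PIA bound cerebral cortex membranes, with adenosine deaminase (3 units/mL) present, including a 30 min preincubation at 30 °C.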
# Adenosine receptor A1 [3] = molecular target: T2, Adenosine receptor A1 (Rattus norvegicus, UniProt P25099); test: Displacement of specific [3H]-CGS- 21680R-PIA binding to Adenosine A1 receptor in rat brain membranes.; type: cell membranes; conditions: in the assay text read “[3H]R-PIA” for “[3H]-CGS- 21680R-PIA”
# T2 sequence (P25099 whole entry): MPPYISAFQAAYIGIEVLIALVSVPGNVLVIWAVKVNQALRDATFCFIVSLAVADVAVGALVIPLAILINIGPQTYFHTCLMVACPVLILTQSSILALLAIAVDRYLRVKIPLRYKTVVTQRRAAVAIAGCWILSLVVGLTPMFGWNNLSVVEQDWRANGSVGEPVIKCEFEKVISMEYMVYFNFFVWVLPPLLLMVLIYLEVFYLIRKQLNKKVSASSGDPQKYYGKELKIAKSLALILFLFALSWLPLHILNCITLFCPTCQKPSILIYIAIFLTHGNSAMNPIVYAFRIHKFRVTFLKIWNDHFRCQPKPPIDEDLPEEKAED
# Method in brief: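 A1 binding used [3H]R-PIA on rat cerebral cortex membranes. Adenosine deaminase (3 units/mL) was included in membrane preparation, in a 30 min preincubation at 30 °C, and throughout radioligand incubation. Competitors were DMSO stocks diluted in buffer, with DMSO never above 2%.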
# [4] = molecular target: T3, Adenosine receptor A3 (Rattus norvegicus) (UniProt P28647); test: (§4) Displacement of specific [125I]AB-MECA binding at rat Adenosine A3 receptor stably expressed in CHO cells; type: cell-based
# T3 sequence (whole entry): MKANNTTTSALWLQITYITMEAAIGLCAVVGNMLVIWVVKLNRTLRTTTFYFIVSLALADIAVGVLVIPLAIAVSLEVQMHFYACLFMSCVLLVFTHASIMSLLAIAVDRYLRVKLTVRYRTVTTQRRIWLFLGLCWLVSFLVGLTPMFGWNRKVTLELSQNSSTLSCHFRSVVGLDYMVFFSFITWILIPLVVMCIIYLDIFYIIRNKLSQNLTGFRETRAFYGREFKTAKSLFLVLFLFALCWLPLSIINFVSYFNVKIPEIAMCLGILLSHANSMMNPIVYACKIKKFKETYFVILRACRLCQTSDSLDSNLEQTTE
# Method in brief: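 Membranes from CHO cells stably expressing rat A3 receptor (0.3 mg protein/mL) were incubated with [125I]AB-MECA (final 0.3 nM) and test compound in 50 mM Tris, 10 mM Mg2+, 1 mM EDTA, pH 8.0. Compounds were dissolved in DMSO, with DMSO never exceeding 2%. At least five competitor concentrations spanning 3 orders of magnitude were tested. Nonspecific binding was defined with R-PIA. Bound ligand was collected by filtration over GF/B filters; n = 3-5.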
# Adenosine receptor A2a = Adenosine receptor A2a (Rattus norvegicus, UniProt P30543); test: Inhibition of [3H]-CGS- 21680 binding to Adenosine A2A receptor in rat striatal membranes.; type: cell membranes, Membrane
# Rattus norvegicus [5] = species on record: Rattus norvegicus; test: Ratio of the binding affinities against rat A3 receptor / rat A3 receptor, Ki(rA1) / Ki (rA3).; method in brief: as §3
# Rattus norvegicus [6] = species on record: Rattus norvegicus; test: Ratio of binding affinities for rat A1 receptor against human A3 receptor, [Ki(rA1) / Ki (hA3)].; method in brief: as §3
# Adenosine receptor A1 [7] = molecular target: T2, Adenosine receptor A1; test: Displacement of specific [3H]R-PIA binding to Adenosine A1 receptor in rat brain membranes.
# [8] = molecular target: T1, Adenosine receptor A3 (Homo sapiens); test: as §1; type: cell-based; conditions: HEK293
# Adenosine receptor A3 [9] = molecular target: T4, Adenosine receptor A3 (Homo sapiens, UniProt P0DMS8); test: as §1; type: cell-based, HEK293; method in brief: as §2
# T4 sequence (P0DMS8 whole entry): T1 sequence (whole entry)
# [10] = molecular target: Adenosine receptor A2a (Rattus norvegicus) (UniProt P30543); test: (§5) Displacement of specific [3H]-CGS- 21680 binding to Adenosine A2A receptor in rat striatal membranes; type: cell membranes; design: concentration or dose not given beside the values; conditions: Membrane, concentration not given here
# Method in brief: (§6)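 Rat striatal membranes labelled with [3H]CGS 21680 for A2A binding. Adenosine deaminase (3 units/mL) was present during membrane preparation, during a 30 min preincubation at 30 °C, and during radioligand incubation. Competitors were dissolved in DMSO and diluted in buffer (DMSO ≤2%).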
# [11] = molecular target: Adenosine receptor A2a (Rattus norvegicus) (UniProt P30543); test: as §5; type: cell membranes; conditions: Membrane; method in brief: as §6
# [12] = molecular target: T1, Adenosine receptor A3 (Homo sapiens); test: Displacement of specific[125 I]AB-MECA binding at human Adenosine A3 receptor expressed in HEK cells at 10 e-4M; type: cell-based; conditions: HEK293
# [13] = molecular target: Adenosine receptor A2a (Rattus norvegicus) (UniProt P30543); test: Displacement of specific [3H]-CGS- 21680 binding to Adenosine A2A receptor in rat striatal membranes at 10 e-5M; type: cell membranes; conditions: Membrane
# Adenosine receptor A3 [14] = molecular target: T5, Adenosine receptor A3 (Rattus norvegicus, UniProt P28647); test: as §4; type: cell-based
# T5 sequence (P28647 whole entry): T3 sequence (whole entry)
# [15] = molecular target: Adenosine receptor A2a (Rattus norvegicus) (UniProt P30543); test: Displacement of specific [3H]-CGS- 21680 binding to Adenosine A2A receptor in rat striatal membranes at 10 e-4M; type: cell membranes; conditions: Membrane
# Sequence of Adenosine receptor A2a (Rattus norvegicus) (P30543 whole entry): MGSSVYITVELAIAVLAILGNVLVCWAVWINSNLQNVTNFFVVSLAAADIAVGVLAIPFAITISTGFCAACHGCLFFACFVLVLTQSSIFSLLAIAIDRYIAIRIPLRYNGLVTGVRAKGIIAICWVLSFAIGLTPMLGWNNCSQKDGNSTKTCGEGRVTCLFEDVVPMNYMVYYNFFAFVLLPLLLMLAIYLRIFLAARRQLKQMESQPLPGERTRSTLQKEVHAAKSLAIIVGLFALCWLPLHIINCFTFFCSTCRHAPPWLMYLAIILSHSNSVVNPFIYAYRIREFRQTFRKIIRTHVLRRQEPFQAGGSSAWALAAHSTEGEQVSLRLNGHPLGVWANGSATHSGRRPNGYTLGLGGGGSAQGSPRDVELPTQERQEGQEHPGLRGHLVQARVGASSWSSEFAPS
# Sequence of Adenosine receptor A2a (P30543 whole entry): as above
Ratio (Rattus norvegicus [2]),Ki (Adenosine receptor A1 [3]),Ratio (Rattus norvegicus [5]),Ratio (Rattus norvegicus [6]),Ki (Adenosine receptor A1 [7]),pKi [8],Ki (Adenosine receptor A3 [9]),SMILES,other results
< 1,19.8 µM,76,,,,,CCCOC(=O)c1c(-c2ccccc2)nc(CCF)c(C(=O)SCC)c1CCC,inhibition [1]: 15%; Ki [4]: 0.26 µM; Ki (Adenosine receptor A2a): 30.8 µM
,,,590,13.5 µM,7.64,0.023 µM,CCCOC(=O)c1c(-c2ccccc2F)nc(CC)c(C(=O)SCC)c1CCC,Ki (Adenosine receptor A2a): 8.63 µM
,,,68,13.2 µM,6.71,0.193 µM,CCCc1c(C(=O)SCC)c(CCSC(C)=O)nc(-c2ccccc2)c1C(=O)OCC,inhibition [10]: 30%
,5.24 µM,,,,,,CCOC(=O)c1c(-c2ccccc2)nc(CC)c(C(=O)SCC)c1CCCN1C(=O)c2ccccc2C1=O,Displacement [11]: 10%; Displacement [12]: 28%
22,,42,820,,8.08,,CCCOC(=O)c1c(-c2ccccc2)nc(CC)c(C(=O)SCC)c1CC,Displacement [13]: 10%
1.9,12.6 µM,81,150,,7.08,0.0828 µM,CCCOC(=O)c1c(-c2ccccc2)nc(CC)c(C(=O)SCCCF)c1CCC,Displacement [11]: < 10%; Ki (Adenosine receptor A3 [14]): 0.156 µM
,,,510,113 µM,6.66,0.22 µM,CCCCCCSC(=O)c1c(CC)nc(-c2cccc(Cl)c2)c(C(=O)OCCC)c1CC,Displacement [15]: 10%
